Here are results for 26 compounds from ChEMBL document CHEMBL1129565, “Selective inhibitors of monoamine oxidase. 3. Structure-activity relationship of tricyclics bearing imidazoline, oxadiazole, or tetrazole groups” (J Med Chem, 1996).

For data set [1], the target named is T1, Amine oxidase [flavin-containing] A (Rattus norvegicus, UniProt P21396).
T1 sequence (P21396 whole entry): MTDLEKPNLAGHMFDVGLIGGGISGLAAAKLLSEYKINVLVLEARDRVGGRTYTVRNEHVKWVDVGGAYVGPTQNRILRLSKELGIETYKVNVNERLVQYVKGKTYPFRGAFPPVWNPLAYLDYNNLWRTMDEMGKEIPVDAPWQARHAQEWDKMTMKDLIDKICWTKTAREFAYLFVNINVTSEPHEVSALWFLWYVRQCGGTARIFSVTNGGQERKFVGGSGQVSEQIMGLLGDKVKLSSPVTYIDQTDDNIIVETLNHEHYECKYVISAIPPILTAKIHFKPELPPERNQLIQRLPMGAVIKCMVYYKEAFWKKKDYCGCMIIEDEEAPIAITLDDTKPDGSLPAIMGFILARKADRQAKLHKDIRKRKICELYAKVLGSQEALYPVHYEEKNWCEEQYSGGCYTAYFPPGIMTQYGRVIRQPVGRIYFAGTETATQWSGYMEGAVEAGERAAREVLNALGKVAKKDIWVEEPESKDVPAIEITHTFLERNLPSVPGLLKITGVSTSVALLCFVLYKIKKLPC
Put plainly: Inhibitory concentration against rat brain mitochondrial Monoamine oxidase A at 1 uM. The gist of the method: (§1)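 Rat brain mitochondrial MAO extract preincubated with inhibitor 15 min at 37 °C in 50 mM potassium phosphate pH 7.4. [3H]serotonin added at 0.2 μM final, then 20 min incubation. Pargyline 2 mM blanks. Stopped with HCl, products extracted into ethyl acetate/toluene and counted radiometrically. Triplicates; IC50 from mean % inhibition vs log concentration.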

Data set [2] has as its target T2, Amine oxidase [flavin-containing] B (Rattus norvegicus, UniProt P19643).
T2 sequence (P19643 whole entry): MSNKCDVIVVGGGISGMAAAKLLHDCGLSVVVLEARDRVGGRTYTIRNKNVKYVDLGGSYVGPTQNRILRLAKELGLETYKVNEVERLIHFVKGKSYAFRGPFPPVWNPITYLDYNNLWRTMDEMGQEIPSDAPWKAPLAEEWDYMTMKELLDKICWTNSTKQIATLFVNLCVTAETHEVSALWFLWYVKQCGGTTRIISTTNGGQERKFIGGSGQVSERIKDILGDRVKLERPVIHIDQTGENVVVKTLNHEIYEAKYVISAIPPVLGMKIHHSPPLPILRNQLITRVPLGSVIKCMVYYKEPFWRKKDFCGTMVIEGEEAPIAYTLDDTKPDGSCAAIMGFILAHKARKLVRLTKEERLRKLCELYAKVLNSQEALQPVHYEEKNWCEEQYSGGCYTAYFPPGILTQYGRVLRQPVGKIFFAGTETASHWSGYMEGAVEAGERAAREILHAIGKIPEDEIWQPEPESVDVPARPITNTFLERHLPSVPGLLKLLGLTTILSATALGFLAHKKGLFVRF
The experiment in a line: Inhibitory activity against rat brain mitochondrial Monoamine oxidase B at 1 uM. The gist of the method:
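Rat brain mitochondrial MAO extract preincubated with inhibitor 15 min at 37 °C in 50 mM potassium phosphate pH 7.4. [14C]phenethylamine added at 10 μM final, then 20 min incubation. Pargyline 2 mM blanks. Stopped with HCl, products extracted into ethyl acetate/toluene and counted radiometrically. Triplicates; IC50 from mean % inhibition vs log concentration.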

The target in data set [3] is T1, Amine oxidase [flavin-containing] A. Put plainly: Inhibitory concentration against rat brain mitochondrial monoamine oxidase A. The essentials:
as §1

Data set [4] shares this target. The experiment in a line: Inhibition of the enzyme Monoamine oxidase A which was not completely reverserved after 24 hr of dialysis. The essentials: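 Reversibility: MAO extract preincubated with or without inhibitor 15 min at 37 °C, in duplicate, then dialysed 24 h at 4 °C with shaking against 0.1 M potassium phosphate pH 7.4, 5% sucrose, 1 mM dithiothreitol, buffer changed ca. 3 and 19 h. Undialysed portions held at 4 °C; both assayed together for MAO activity.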

The inhibition is the relative decrease from the control value, in per cent. By IC50 is commonly meant the concentration that gives 50% inhibition. Usually Inhibition stands for how much of the control response was suppressed. A lower Inhibition goes with a weak effect.

As for `O=C1c2ccc(C3=NCCN3)cc2S(=O)(=O)c2cc(C(F)(F)F)ccc21`, the inhibition at 1 µM in data set [1] was 12%; in data set [2], 10%.

Take `O=c1c2ccccc2sc2c(C3=NCCN3)cccc12`: the inhibition at 1 µM was 7% in data set [1] and 10% in data set [2].

For the compound `O=S1(=O)c2ccccc2C(O)c2ccc(C3=NCCN3)cc21` (stereo not drawn), the inhibition at 1 µM was found to be 20% in data set [1] and 10% in data set [2].

As for `O=S1(=O)c2ccccc2-c2cc(C3=NCCN3)ccc21`, the figures for the inhibition at 1 µM in data set [1] and in data set [2] were 41% and 16%, respectively.

Consider `Cc1ccc(C)c2c1[nH]c1ccc(C3=NCCN3)cc12`, for which the figures for the inhibition at 1 µM in data set [1] and in data set [2] were 62% and 10%, respectively.

Compound `O=c1c2ccccc2sc2cc(C3=NCCN3)ccc12` returned a half-maximal inhibitory concentration (IC50) in data set [3] of 1000 nM. For the same compound, the inhibition at 1 µM in data set [2] was determined as 14%.

With `O=C1c2ccccc2S(=O)(=O)c2cc(C3=NCCCN3)ccc21`, the inhibition at 1 µM in data set [1] came out at 37%; in data set [2], 5%.

As to `CCn1nnc(-c2ccc3c(c2)S(=O)(=O)c2ccccc2C3=O)n1`, the values for the inhibition at 1 µM in data set [1] and in data set [2] were 36% and 45%, respectively.

`c1cc2c3c([nH]c2cc1C1=NCCN1)CCCC3`: the inhibition at 1 µM in data set [1] is 20%; in data set [2], 9%.

Turning to `CC(C)c1ccc2sc3cc(-c4nn[nH]n4)ccc3c(=O)c2c1`, the inhibition at 1 µM in data set [1] is 24%; in data set [2], 5%.

In turn, `COc1ccc2c(c1)C(=O)c1ccc(C3=NCCN3)cc1S2(=O)=O` registered a Reversible in data set [4] of 5%. In data set [3], this compound had a concentration for half-maximal inhibition (IC50) of 10 nM. Also, in data set [2], the inhibition at 1 µM stood at 33%.

With `[O-][S+]1c2ccccc2Sc2ccc(C3=NCCN3)cc21` (stereo not drawn), the inhibition at 1 µM in data set [1] and in data set [2] was 14% in each case.

`CN1CCN=C1c1ccc2c(c1)S(=O)(=O)c1ccccc1C2=O`: the inhibition at 1 µM in data set [1] was 27%; in data set [2], 18%. Besides, the Inhibition in data set [2] (1 µM) is reported as 11%.

For the compound `O=S1(=O)c2ccccc2Nc2cc(C3=NCCN3)ccc21`, the inhibition at 1 µM in data set [1] was found to be 23%; in data set [2] it was 12%.

Compound `CNc1ccc2c(c1)C(=O)c1ccc(C3=NCCN3)cc1S2(=O)=O` gave a Reversible in data set [4] of 8%. The same compound came in with an IC50 in data set [3] of 23 nM.

In data set [4], `CCOc1ccc2c(c1)C(=O)c1ccc(C3=NCCN3)cc1S2(=O)=O` showed a Reversible of 4%. The half-inhibitory concentration (IC50) in data set [3] worked out at 7 nM. In addition, the inhibition at 1 µM in data set [2] turned out to be 12%.

`O=C1c2cc(N3CCOCC3)ccc2S(=O)(=O)c2cc(C3=NCCN3)ccc21` yielded an IC50 in data set [3] of 10 nM. In addition, the inhibition at 1 µM in data set [2] is 4%.

In the case of `O=C1c2cc(C3=NCCN3)ccc2S(=O)(=O)c2cc(C3=NCCN3)ccc21`, the figures for the inhibition at 1 µM in data set [1] and in data set [2] were 46% and 3%, respectively.

For `Cn1nnc(-c2ccc3c(c2)S(=O)(=O)c2ccccc2C3=O)n1`, the Reversible in data set [4] was 100%. The compound also came in with an IC50 in data set [3] of 10 nM. The inhibition at 1 µM in data set [2] amounted to 10%.

Compound `Cc1nc(-c2ccc3c(c2)Sc2ccccc2O3)no1` displayed an IC50 in data set [3] of 200 nM. The inhibition at 1 µM in data set [2] came out at 14%.

In turn, `COc1nnc(-c2ccc3c(c2)S(=O)(=O)c2ccccc2C3=O)o1` returned an IC50 in data set [3] of 80 nM. In data set [2], the inhibition at 1 µM stood at 14%.

In data set [4], `C=CCNc1ccc2c(c1)C(=O)c1ccc(C3=NCCN3)cc1S2(=O)=O` came in with a Reversible of 5%. This compound returned an IC50 in data set [3] of 9 nM. Besides, the inhibition at 1 µM in data set [2] was found to be 12%.

`Cc1nc(-c2ccc3c(c2)S(=O)(=O)c2ccccc2O3)no1`: the inhibition at 1 µM in data set [1] came to 98%; in data set [2], 17%.

The compound `O=C1c2cc(F)ccc2S(=O)(=O)c2cc(C3=NCCN3)ccc21` displayed a Reversible in data set [4] of 62%. The same compound yielded an IC50 in data set [3] of 200 nM. Besides, the inhibition at 1 µM in data set [2] amounted to 12%.

Turning to `O=C1c2ccccc2S(=O)(=O)c2c1cccc2C1=NCCN1`, the inhibition at 1 µM in data set [1] is -5%; in data set [2], -6%.

Consider `CCc1nnc(-c2ccc3c(c2)S(=O)(=O)c2ccccc2C3=O)o1`, for which the IC50 in data set [3] came to 500 nM. Also, the inhibition at 1 µM in data set [2] came out at 23%.
